ChEMBL document CHEMBL1149392, “PTP-1B inhibitors: cyclopenta[d][1,2]-oxazine derivatives” (Bioorg Med Chem Lett, 2006)

Experiments:
[1] = target: T1, M-phase inducer phosphatase 1 (Homo sapiens, UniProt P30304); assay: Inhibitory activity against cdc25A phosphatase
T1 sequence (P30304 whole entry): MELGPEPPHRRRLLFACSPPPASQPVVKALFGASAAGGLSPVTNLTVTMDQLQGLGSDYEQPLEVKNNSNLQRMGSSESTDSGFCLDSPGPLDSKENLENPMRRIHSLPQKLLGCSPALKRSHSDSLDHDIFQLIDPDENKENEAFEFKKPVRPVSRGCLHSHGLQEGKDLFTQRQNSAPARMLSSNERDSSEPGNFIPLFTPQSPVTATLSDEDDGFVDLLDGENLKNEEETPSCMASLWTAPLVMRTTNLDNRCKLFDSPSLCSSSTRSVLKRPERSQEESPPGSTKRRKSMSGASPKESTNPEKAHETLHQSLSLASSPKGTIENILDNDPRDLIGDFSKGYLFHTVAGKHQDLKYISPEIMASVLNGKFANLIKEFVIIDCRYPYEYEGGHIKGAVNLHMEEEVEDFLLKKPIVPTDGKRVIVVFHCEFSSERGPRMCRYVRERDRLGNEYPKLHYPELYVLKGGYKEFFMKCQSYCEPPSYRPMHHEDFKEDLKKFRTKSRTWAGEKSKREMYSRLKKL
How it was run: (§1)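 Selectivity panel of nine phosphatases, each assayed with fluorescein diphosphate at the same concentration as in the PTP-1B assay (20 μM). IC50 values (μM) reported.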

[2] = target: T2, M-phase inducer phosphatase 3 (Homo sapiens, UniProt P30307); assay: Inhibitory activity against cdc25C phosphatase; how it was run: as §1
T2 sequence (P30307 whole entry): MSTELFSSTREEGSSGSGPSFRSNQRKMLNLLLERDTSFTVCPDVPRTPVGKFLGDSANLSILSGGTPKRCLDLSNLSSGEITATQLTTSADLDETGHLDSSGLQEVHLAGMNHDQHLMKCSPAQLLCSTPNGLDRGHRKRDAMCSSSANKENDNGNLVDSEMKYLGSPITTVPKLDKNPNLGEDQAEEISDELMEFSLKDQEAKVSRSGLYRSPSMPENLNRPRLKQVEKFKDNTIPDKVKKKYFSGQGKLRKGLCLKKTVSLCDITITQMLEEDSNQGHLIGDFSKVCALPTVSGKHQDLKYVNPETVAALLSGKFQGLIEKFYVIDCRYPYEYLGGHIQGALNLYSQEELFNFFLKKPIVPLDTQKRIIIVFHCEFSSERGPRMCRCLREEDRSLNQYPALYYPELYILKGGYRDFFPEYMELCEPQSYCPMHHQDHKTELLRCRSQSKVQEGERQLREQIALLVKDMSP

[3] = target: Receptor-type tyrosine-protein phosphatase F (Homo sapiens, UniProt P10586); assay: Inhibitory activity against LAR protein tyrosine phosphatase; how it was run: as §1
Sequence of Receptor-type tyrosine-protein phosphatase F (P10586 whole entry): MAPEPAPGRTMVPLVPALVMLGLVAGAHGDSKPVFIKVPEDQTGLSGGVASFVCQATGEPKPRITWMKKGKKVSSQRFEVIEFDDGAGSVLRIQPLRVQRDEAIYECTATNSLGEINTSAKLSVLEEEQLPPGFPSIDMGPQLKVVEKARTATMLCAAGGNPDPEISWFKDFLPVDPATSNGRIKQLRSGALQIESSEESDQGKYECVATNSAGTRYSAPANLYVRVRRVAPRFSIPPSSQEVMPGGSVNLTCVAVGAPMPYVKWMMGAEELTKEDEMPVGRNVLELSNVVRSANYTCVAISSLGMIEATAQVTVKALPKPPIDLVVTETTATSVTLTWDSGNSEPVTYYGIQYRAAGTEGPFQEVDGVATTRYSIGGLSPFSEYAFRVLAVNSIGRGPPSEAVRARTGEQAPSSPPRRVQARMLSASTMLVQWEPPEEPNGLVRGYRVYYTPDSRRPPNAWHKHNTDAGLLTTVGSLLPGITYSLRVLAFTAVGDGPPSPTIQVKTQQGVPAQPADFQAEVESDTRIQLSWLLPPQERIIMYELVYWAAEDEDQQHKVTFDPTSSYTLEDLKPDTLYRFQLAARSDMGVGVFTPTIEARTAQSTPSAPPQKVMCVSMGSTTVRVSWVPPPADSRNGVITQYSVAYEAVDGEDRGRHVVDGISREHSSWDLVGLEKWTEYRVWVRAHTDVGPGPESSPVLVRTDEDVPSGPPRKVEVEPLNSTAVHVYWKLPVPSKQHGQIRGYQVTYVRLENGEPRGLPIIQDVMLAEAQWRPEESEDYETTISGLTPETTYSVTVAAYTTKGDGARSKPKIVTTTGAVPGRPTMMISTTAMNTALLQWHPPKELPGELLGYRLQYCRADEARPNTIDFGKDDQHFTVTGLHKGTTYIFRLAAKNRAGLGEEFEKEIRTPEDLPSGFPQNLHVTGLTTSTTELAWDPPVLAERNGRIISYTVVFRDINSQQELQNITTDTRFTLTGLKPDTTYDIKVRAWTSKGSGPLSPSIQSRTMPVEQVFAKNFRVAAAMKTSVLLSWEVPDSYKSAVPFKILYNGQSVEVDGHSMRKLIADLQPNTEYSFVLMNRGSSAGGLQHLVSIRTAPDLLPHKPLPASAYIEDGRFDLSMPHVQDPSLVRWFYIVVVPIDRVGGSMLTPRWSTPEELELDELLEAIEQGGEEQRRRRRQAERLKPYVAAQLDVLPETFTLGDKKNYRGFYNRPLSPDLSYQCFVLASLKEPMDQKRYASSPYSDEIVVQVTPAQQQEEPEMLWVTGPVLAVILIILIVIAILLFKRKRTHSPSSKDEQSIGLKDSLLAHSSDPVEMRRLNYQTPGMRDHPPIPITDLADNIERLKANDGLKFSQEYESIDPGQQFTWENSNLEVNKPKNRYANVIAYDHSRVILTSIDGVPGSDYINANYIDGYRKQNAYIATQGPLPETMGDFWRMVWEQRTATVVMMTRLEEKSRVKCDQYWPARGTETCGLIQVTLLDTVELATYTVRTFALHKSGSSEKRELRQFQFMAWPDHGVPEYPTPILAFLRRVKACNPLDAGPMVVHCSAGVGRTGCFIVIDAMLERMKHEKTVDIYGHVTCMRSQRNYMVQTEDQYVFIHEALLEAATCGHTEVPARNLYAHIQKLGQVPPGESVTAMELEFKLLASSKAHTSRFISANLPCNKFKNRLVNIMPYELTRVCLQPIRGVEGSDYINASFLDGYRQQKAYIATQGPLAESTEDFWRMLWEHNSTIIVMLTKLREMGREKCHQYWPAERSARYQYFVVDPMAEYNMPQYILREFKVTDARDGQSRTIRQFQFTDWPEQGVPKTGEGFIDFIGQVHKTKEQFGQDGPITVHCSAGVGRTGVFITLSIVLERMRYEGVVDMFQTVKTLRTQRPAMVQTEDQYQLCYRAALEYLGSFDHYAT

[4] = target: T3, M-phase inducer phosphatase 2 (Homo sapiens, UniProt P30305); assay: Inhibitory activity against cdc25B phosphatase; how it was run: as §1
T3 sequence (P30305 whole entry): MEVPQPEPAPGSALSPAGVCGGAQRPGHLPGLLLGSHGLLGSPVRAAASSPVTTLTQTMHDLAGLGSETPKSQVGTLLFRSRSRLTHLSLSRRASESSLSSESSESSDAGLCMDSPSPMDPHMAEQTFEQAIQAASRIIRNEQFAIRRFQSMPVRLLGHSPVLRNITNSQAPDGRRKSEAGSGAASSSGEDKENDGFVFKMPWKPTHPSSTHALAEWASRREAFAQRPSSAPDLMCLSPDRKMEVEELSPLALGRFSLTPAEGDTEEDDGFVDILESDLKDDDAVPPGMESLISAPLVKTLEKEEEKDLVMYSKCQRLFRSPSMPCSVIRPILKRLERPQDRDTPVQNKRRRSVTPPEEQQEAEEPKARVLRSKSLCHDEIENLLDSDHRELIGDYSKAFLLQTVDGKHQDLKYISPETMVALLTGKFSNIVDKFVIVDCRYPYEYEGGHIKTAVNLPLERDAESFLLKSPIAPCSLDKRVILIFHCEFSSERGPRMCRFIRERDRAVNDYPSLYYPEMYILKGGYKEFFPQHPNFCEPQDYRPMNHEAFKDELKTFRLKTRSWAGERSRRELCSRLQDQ

[5] = target: T4, Receptor-type tyrosine-protein phosphatase C (Homo sapiens, UniProt P08575); assay: Inhibitory activity against CD45 phosphatase; how it was run: as §1
T4 sequence (P08575 whole entry): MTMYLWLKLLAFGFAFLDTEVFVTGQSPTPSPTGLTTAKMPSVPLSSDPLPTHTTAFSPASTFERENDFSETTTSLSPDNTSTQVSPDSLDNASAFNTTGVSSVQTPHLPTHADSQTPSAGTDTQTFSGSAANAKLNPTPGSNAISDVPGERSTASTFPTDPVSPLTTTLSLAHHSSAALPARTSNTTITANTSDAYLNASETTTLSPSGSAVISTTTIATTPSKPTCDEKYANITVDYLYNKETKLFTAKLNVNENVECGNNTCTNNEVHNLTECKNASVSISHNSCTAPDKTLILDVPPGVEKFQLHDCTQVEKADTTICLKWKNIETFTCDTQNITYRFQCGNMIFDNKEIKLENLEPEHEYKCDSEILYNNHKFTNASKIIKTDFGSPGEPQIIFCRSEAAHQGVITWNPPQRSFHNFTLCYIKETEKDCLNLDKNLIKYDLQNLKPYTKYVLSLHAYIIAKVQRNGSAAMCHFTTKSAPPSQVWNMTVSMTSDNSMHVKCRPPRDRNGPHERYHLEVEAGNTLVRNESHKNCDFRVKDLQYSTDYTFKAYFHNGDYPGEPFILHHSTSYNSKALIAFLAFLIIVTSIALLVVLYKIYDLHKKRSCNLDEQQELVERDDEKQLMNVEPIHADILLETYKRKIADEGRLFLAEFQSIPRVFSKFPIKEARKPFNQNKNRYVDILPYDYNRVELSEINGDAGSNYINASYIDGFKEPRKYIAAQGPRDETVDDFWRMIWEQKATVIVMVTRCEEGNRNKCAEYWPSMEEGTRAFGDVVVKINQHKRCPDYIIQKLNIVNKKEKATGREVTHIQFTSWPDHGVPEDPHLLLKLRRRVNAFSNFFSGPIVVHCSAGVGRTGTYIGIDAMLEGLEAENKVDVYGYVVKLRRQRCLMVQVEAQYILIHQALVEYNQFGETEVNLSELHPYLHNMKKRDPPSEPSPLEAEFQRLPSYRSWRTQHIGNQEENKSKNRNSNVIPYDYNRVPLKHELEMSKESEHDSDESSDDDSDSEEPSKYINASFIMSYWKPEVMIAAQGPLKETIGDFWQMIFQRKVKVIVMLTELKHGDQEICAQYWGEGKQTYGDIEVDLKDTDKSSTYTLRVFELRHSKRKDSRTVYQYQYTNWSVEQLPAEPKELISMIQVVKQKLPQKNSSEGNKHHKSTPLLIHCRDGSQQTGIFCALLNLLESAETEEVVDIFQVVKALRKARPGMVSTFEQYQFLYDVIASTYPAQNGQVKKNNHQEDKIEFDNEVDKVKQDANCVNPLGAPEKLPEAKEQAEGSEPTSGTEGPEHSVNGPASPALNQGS

| SMILES | IC50 [1] [µM] | IC50 [2] [µM] | IC50 [3] [µM] | IC50 [4] [µM] | IC50 [5] [nM] |
| --- | --- | --- | --- | --- | --- |
| NCc1ccc(C(=O)c2ccc3c(-c4ccc(OCC(=O)O)cc4)nocc2-3)cc1 | 10 | > 10 | > 10 | 10 | 1230 |
| COc1ccc(C(=O)c2ccc3c(-c4ccc(OCC(=O)O)cc4)nocc2-3)cc1 | 73.3 | 61.7 | 61.7 | 16.1 | 28800 |
| CCCCCCCCCCCCCCc1ccc(C(=O)c2ccc3c(-c4ccc(OCC(=O)O)cc4)nocc2-3)cc1 | 1.33 | 2.27 | 0.69 | 0.12 | 150 |
